Data: PMC4629265 (Acta Pharmaceutica Sinica. B, 2015)

Key:
Assay type in all cases: cell-based
Vero cells = assay: Cytotoxicity on Vero cells, CPE method; conditions: 3 d
How it was run: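 Vero cells were seeded at 3×10⁴ cells/well and incubated overnight. Test compounds were then added at different concentrations in triplicate and incubated 3 d, with cytotoxicity scored by CPE. TC50, the concentration inhibiting 50% of cell growth versus untreated controls, was calculated by Reed and Muench.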

HCV = assay: Anti-HCV assay in infected Huh7.5 cells, HCV RNA by RT-PCR; conditions: Hepatitis C virus, Huh7.5, 96 h, read-out: IC50 (anti-HCV activity)
How it was run: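 Huh7.5 cells (DMEM, 10% inactivated FBS) were seeded at 3×10⁴ cells/cm². After 6 h they were infected with chimeric J6/JFH/JC1 HCV stock (45 u/cell) and given test compound at the same time, with an NS3/4A protease inhibitor as positive control. At 96 h, intracellular total RNA was extracted and HCV RNA quantified by one-step RT-PCR. IC50 was calculated by Reed & Muench.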

[1] = Cytotoxicity in Huh7.5 cells, MTT assay; conditions: human
How it was run: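 Huh7.5 cells were plated at 1×10⁴ cells/well. After 6 h the medium was replaced with fresh medium containing test compound at various concentrations. Viability was read by MTT at 96 h, and CC50 was calculated by the Reed & Muench method.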

EV71 (strain SZ-98) = assay: Anti-EV71 assay in Vero cells, CPE method; conditions: EV71 strain SZ-98, Vero cells
How it was run: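 Vero cells (MEM, 10% FBS) at 3×10⁴ cells/well were infected with 100TCID50 EV71 strain SZ-98. Test compounds were added immediately at various concentrations and incubated another 48 h. Cytopathic effect was scored, with pirodavir as positive control. IC50 was determined by the Reed and Muench method.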

Work on CCC(=O)Nc1cc(C(=O)Nc2ccc(C(C)C)cc2)ccc1OC [Compound 22, N-(4-Iso-propylphenyl)-4-methoxy-3-propionamidobenzamide] yielded a TC50 (Vero cells) of over 65.35 µM.
CCC(=O)Nc1cc(C(=O)Nc2ccc(C(C)(C)C)cc2)ccc1OC [Compound 23, N-(4-tert-Butylphenyl)-4-methoxy-3-propionamidobenzamide] showed an IC50 (HCV) of 0.57 µM, a CC50 at 96 h [1] of 30.7 ± 1.25 µM and a TC50 (Vero cells) of 36.24 ± 0.00 µM.
Compound CCCCc1ccc(NC(=O)c2ccc(OC)c(NC(=O)CC)c2)cc1 [Compound 24, N-(4-Butylphenyl)-4-methoxy-3-propionamidobenzamide] has a TC50 (Vero cells) of 36.24 ± 0.00 µM.
CCC(=O)Nc1cc(C(=O)Nc2ccc(C3CCCCC3)cc2)ccc1OC [Compound 25, N-(4-Cyclohexylphenyl)-4-methoxy-3-propionamidobenzamide] showed an IC50 (HCV) of 2.36 ± 0.12 µM and a CC50 at 96 h [1] of 122 ± 2.6 µM.
In the case of CCC(=O)Nc1cc(C(=O)Nc2ccc(C#N)cc2)ccc1OC [Compound 26, N-(4-Cyanophenyl)-4-methoxy-3-propionamidobenzamide], the TC50 (Vero cells) is reported as 297.67 µM.
In the case of CCC(=O)Nc1cc(C(=O)Nc2ccc(N3CCN(C)CC3)cc2)ccc1OC [Compound 27, N-(4-(4-Methylpiperazin-1-yl)phenyl)-4-methoxy-3-propionamidobenzamide], the “anti-EV71 activity (in words)” value (EV71 (strain SZ-98)) is reported as “did not display antiviral activity” and the TC50 (Vero cells) is reported as 291.60 ± 0.00 µM.
With CNc1cc(C(=O)Nc2cccc(Cl)c2)ccc1OC [Compound 28, N-(3-Chlorophenyl)-4-methoxy-3-(methylamino)benzamide] the TC50 (Vero cells) was 110.50 ± 0.00 µM.
Compound CCc1ccc(NC(=O)c2ccc(OC)c(NC)c2)cc1 [Compound 29, N-(4-Ethylphenyl)-4-methoxy-3-(methylamino)benzamide] has a TC50 (Vero cells) of over 26.09 µM.
CNc1cc(C(=O)Nc2ccc(C(C)C)cc2)ccc1OC [Compound 30, N-(4-iso-propylphenyl)-4-methoxy-3-(methylamino)benzamide] gave a TC50 (Vero cells) of over 8.29 µM.
With CNc1cc(C(=O)Nc2ccc(C(C)(C)C)cc2)ccc1OC [Compound 31, N-(4-tert-Butylphenyl)-4-methoxy-3-(methylamino)benzamide] the IC50 (HCV) was 32 ± 2.14 µM, the CC50 at 96 h [1] was 56.6 ± 4.2 µM and the TC50 (Vero cells) was 34.23 ± 0.00 µM.
CCCCc1ccc(NC(=O)c2ccc(OC)c(NC)c2)cc1 [Compound 32, N-(4-Butylphenyl)-4-methoxy-3-(methylamino)benzamide] gave a TC50 (Vero cells) of 41.12 ± 0.00 µM.
CNc1cc(C(=O)Nc2ccc(C3CCCCC3)cc2)ccc1OC [Compound 33, N-(4-Cyclohexylphenyl)-4-methoxy-3-(methylamino)benzamide] showed an IC50 (HCV) of 34.6 ± 3.1 µM and a CC50 at 96 h [1] of 40 ± 7.25 µM.
Compound CNc1cc(C(=O)Nc2ccc(C#N)cc2)ccc1OC [Compound 34, N-(4-Cyanophenyl)-4-methoxy-3-(methylamino)benzamide] has a TC50 (Vero cells) of over 79.07 µM.
Work on CCC(=O)Nc1cc(C(=O)Nc2ccc(Cl)cc2)ccc1O [Compound 35, N-(4-Chlorophenyl)-4-hydroxy-3-propionamidobenzamide] yielded a TC50 (Vero cells) of 100.79 ± 0.00 µM.
CCC(=O)Nc1cc(C(=O)Nc2ccc(C(C)(C)C)cc2)ccc1O [Compound 36, N-(4-tert-Butylphenyl)-4-hydroxy-3-propionamidobenzamide] gave a TC50 (Vero cells) of 86.08 ± 0.00 µM.
Work on CCC(=O)Nc1cccc(C(=O)Nc2ccc(Cl)cc2)c1 [Compound 41, N-(4-Chlorophenyl)-3-propionamidobenzamide] yielded an IC50 (HCV) of 7.12 ± 2.48 µM, a CC50 at 96 h [1] of over 200 µM and a TC50 (Vero cells) of 106.12 ± 0.00 µM.
Compound CNc1cccc(C(=O)Nc2ccc(Cl)cc2)c1 [Compound 42, N-(4-Chlorophenyl)-3-(methylamino)benzamide] has an IC50 (HCV) of 19.5 ± 7.18 µM, a CC50 at 96 h [1] of 164 ± 9.84 µM and a TC50 (Vero cells) of over 28.5 µM.
For CCC(=O)Nc1cc(C(=O)CNc2ccc(C)cc2)ccc1OC [Compound 49, N-(2-Methoxy-5-(2-(p-tolylamino)acetyl)phenyl)propionamide], the “anti-EV71 activity (in words)” value (EV71 (strain SZ-98)) was “inactive” and the TC50 (Vero cells) was 98.31 µM.
In the case of CCC(=O)Nc1cc(C(=O)CNc2ccc(C(C)(C)C)cc2)ccc1OC [Compound 50, N-(5-(2-((4-(tert-Butyl)phenyl)amino)acetyl)-2-methoxyphenyl)propionamide], the “anti-EV71 activity (in words)” value (EV71 (strain SZ-98)) is reported as “inactive” and the TC50 (Vero cells) is reported as over 20.14 µM.
With CNc1cc(C(=O)CNc2ccccc2)ccc1OC [Compound 54, 1-(4-Methoxy-3-(methylamino)phenyl)-2-(phenylamino)ethanone] the “anti-EV71 activity (in words)” value (EV71 (strain SZ-98)) was “inactive” and the TC50 (Vero cells) was 167.11 ± 34.70 µM.
In the case of CNc1cc(C(=O)CNc2ccc(Cl)cc2)ccc1OC [Compound 55, 2-((4-Chlorophenyl)amino)-1-(4-methoxy-3-(methylamino)phenyl)ethanone], the “anti-EV71 activity (in words)” value (EV71 (strain SZ-98)) is reported as “inactive” and the TC50 (Vero cells) is reported as 73.10 ± 0.00 µM.
Work on CCOC(=O)c1ccc(OCCC2CCN(c3ccc(C)nn3)CC2)cc1 [Pirodavir, pirodavir, reference compound] yielded a TC50 (Vero cells) of 49.78 ± 3.96 µM.
In the case of CCC[C@H](NC(=O)[C@@H]1[C@H]2CCC[C@H]2CN1C(=O)[C@@H](NC(=O)[C@@H](NC(=O)c1cnccn1)C1CCCCC1)C(C)(C)C)C(=O)C(=O)NC1CC1 [VX-950, telaprevir, reference compound], the IC50 (HCV) is reported as 0.01 µM and the CC50 at 96 h [1] is reported as 21.3 ± 4.7 µM.
In the case of “N-(2,3-Dihydrobenzo[b][1,4]dioxin-6-yl)-4-methyl-3-(methylamino)benzamide [Compound 44]”, the “anti-EV71 activity (in words)” value (EV71 (strain SZ-98)) is reported as “poor” and the TC50 (Vero cells) is reported as 322.65 ± 0.00 µM.
With “N-(2,3-Dihydrobenzo[b][1,4]dioxin-6-yl)-4-methyl-3-propionamidobenzamide [Compound 43]” the “anti-EV71 activity (in words)” value (EV71 (strain SZ-98)) was “poor” and the TC50 (Vero cells) was 196.10 ± 0.00 µM.
